# Source: PubChem (Broad Institute)
# SIRT5 inh: SIRT5 desuccinylase inhibitors, primary screen, biochemical, fluorescence imaging, single point, set 5. inhibition, % at 15 µM. 330,000 tested, 1.1% active. Purified SirT5, succinyl-peptide AMC, trypsin-coupled fluorescence. NAD-dependent protein deacylase sirtuin-5, mitochondrial (Homo sapiens), Q9NXA8; in the data active means inhibition above about 15%; inconclusive means no clear call, values can overlap the other calls
# DENV2 CPE: inhibitors of DENV2 cytopathic effect, primary screen, cell-based, plate reader, single concentration; AID 651640, 2012; CPE inhibition, % at 9.99 µM; 350,000 tested, 1.7% active; DENV2-infected cells, cytopathic effect rescue; in the data active means CPE inhibition above about 20%, passing the limit was not always enough; inconclusive means no clear call, values can overlap the other calls; tested in BHK-21 cells
# E-sel inducer: E-selectin induction in HUVECs, primary screen, imaging, HUVEC, immunofluorescence imaging, single point | normalized: neutral wells 0, TNF-alpha wells 100 | P16581 | AID 686992, 2013 | 260,000 tested, 0.37% active | activation, % at 7.58 µM;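 active means mean E-selectin-positive cell signal at least 10% of the positive control, reached in at least 60% of replicates, without over 20% cell loss; inconclusive means no rule given, readout overlaps actives, possibly toxicity-flagged; inactive means the rest, including those meeting only one limit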
#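 System: HUVEC / Compound: single concentration / Signal: immunofluorescence imaging / Read-out: percent E-selectin-positive cells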
# Numbers stand for hits; n = inactive; u = inconclusive; x = no result given. Shown are actives, neighbours in structure and some others; about 2.9% of the full set was active somewhere.
SMILES,SIRT5 inh,DENV2 CPE,E-sel inducer
COc1ccc(-n2nc3ccc(N)cc3n2)cc1,n,n,n
CCOC(=O)/C(C#N)=C/Nc1cc(C(=O)OCC)cc2c(OC)c(OC)ccc12,n,n,n
CS(=O)(=O)N1[C@@H]2c3ccc(-c4ccc(F)cc4)c(=O)n3C[C@H]1[C@H](CO)[C@H]2C(=O)N1CCOCC1,n,115.4,n
O=C(NC[C@@H]1[C@@H](c2ccccc2)[C@@H](CO)N1CC1CCCC1)c1cccnc1,x,38.5,n
COc1ccc(NC(=O)Nc2ccc3c(c2)C(=O)N([C@@H](C)CO)C[C@H](C)[C@@H](CN(C)Cc2ccccc2)OCCCC[C@H](C)O3)cc1,20,n,n
CC(=O)c1ccc(N2CCN(C(=O)/C=C/c3ccc(S(=O)(=O)NCc4ccco4)cc3)CC2)cc1,n,n,x
O=C(C[C@@H]1CC[C@H]2[C@@H](COC[C@H](O)CN2Cc2ccccc2)O1)N[C@@H]1CCN(Cc2ccccc2)C1,n,39,n
CO[C@@H](CN(C)C(=O)c1cc(Cl)cc(Cl)c1)[C@@H](C)CN(C(=O)Nc1ccc(F)cc1)[C@H](C)CO,n,n,n
COc1ccc(/C=C/C(=O)NNC(=O)c2cc(C)oc2C)cc1,23,n,x
N#C[C@@H]1[C@H](c2ccccc2C2=CCCC2)[C@@H](CO)N1C(=O)C1CCC1,n,n,n
CC(C)S(=O)(=O)C1=NSC2=NC(=O)/C(=C\c3ccc(-c4cccc(C(=O)O)c4)o3)C(=N)N21,21.0,n,n
CCOC(=O)N(C)C[C@H]1OCc2cn(nn2)CCCC(=O)N([C@H](C)CO)C[C@H]1C,17,u,n
CCN(CC)c1ncnc2c1ncn2[C@H]1CN(Cc2ccc3c(c2)OCO3)C[C@@H](CO)O1,n,n,n
CC(C)(O)/C=C/C[C@](C)(O)C1CC[C@]2(C)C1[C@H](O[C@H]1O[C@@H](CO)[C@H](O)[C@@H](O)[C@@H]1O)CC1[C@@]3(C)CC[C@H](O)C(C)(C)C3[C@@H](O)C[C@]12C (some centres not stated),x,42,n
O=C(NCC1CC1)c1ccc2sc([C@H]3C[C@H](O)[C@@H](CO)O3)nc2c1,n,n,n
C[C@@H]1CN([C@H](C)CO)C(=O)c2cc(C#Cc3ccccc3)cnc2O[C@H]1CN(C)C(=O)CCN1CCCCC1,n,26,n
CCS(=O)(=O)Nc1ccc2c(c1)C(=O)N(C)C[C@H](OC)[C@@H](C)CN[C@@H](C)CO2,n,24.7,n
CC(C)CN(CCNC(=O)CN1C(=O)CSc2ccc(S(=O)(=O)N3CCOCC3)cc21)CC(C)C,n,n,n
CC(C)C[C@H]1CNC(=S)N1CC1CCN(CCCC2CCCC2)CC1,n,n,n
O=[N+]([O-])c1ccc(N/N=C/c2cccnc2)cc1,n,u,x
C[C@@H]1CN([C@@H](C)CO)C(=O)c2cccc(NC(=O)c3nc4ccccc4s3)c2O[C@@H]1CN(C)Cc1ccc(C(F)(F)F)cc1,18,n,n
CN1c2ccc(-c3cccc(C#N)c3)cc2[C@@H]2[C@@H](CCN2C(=O)C2CCCC2)[C@@H]1CO,n,u,n
O=Nc1c(-c2c(O)[nH]c3cc(Br)ccc23)[nH]c2ccccc12,n,n,66
C=CCNc1nc(C(=O)OCC(=O)NCc2ccccc2OC)cs1,n,65.9,x
O=C(CCc1nc2ccccc2c(=O)[nH]1)N1CCN(c2ccccc2Cl)CC1,n,n,n
SMILES,SIRT5 inh,DENV2 CPE,E-sel inducer
CCCNC(=O)C[C@@H]1C[C@@H]2c3cc(NC(=O)CN(C)C)ccc3O[C@@H]2[C@@H](CO)O1,x,n,n
CCCC#Cc1cnc2c(c1)C(=O)N([C@H](C)CO)C[C@H](C)[C@@H](CN(C)S(C)(=O)=O)O2,n,n,n
COc1cc(NC(=O)CCc2c(C)nn(-c3ccc(N4CCOCC4)nn3)c2C)cc(OC)c1OC,n,n,x
c1ccc(-c2noc(-c3ccc4c(c3)OCO4)n2)cc1,n,n,x
CN1CCN(C(=O)C[C@H]2CC[C@H]3[C@@H](COC[C@H](O)CN3Cc3ccc4c(c3)OCO4)O2)CC1,n,56.0,n
CO[C@H](CN(C)S(=O)(=O)c1ccc(C)cc1)[C@@H](C)CN(C(=O)Nc1ccccc1F)[C@@H](C)CO,x,n,n
COc1ccc(C2CC(=O)C=C(O)C2)cc1 (configuration not stated),n,n,n
NC(=O)CC(NC(=O)Cc1cccc2ccccc12)c1ccc(N2CCCCCC2)c([N+](=O)[O-])c1 (configuration not stated),n,n,n
